Reference: ChEMBL document CHEMBL5705899 (Biochem J, 2014)
Active and inactive are the calls of the source. The rule behind the calls is not given here.

Legend:
[1] = target: MAP kinase-interacting serine/threonine-protein kinase 2 (Homo sapiens) (UniProt Q9HBH9); test: Inhibition of human MKNK2 at 1 uM using RB-S6P as substrate in presence of 33P-ATP by ProQinase assay
[2] = target: Testis-specific serine/threonine-protein kinase 1 (Homo sapiens) (UniProt Q9BXA7); test: Inhibition of human TSSK1 at 1 uM using RBER-CHKtide as substrate in presence of 33P-ATP by ProQinase assay
[3] = target: Mitogen-activated protein kinase 14 (Homo sapiens) (UniProt Q16539); test: Inhibition of human p38alpha at 1 uM using ATF2 as substrate in presence of 33P-ATP by ProQinase assay
Mitogen-activated protein kinase 14 (Homo sapiens), sequence (Q16539 whole entry): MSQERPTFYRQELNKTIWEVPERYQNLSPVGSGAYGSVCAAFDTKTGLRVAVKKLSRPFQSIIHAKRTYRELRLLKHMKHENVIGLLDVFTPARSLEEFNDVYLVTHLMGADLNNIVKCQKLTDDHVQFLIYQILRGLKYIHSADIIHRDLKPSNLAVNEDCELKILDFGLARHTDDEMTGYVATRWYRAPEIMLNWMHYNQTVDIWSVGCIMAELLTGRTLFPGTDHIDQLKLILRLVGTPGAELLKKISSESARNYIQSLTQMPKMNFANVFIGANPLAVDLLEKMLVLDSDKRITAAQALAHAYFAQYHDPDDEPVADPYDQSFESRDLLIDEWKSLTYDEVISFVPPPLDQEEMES

[4] = target: SRSF protein kinase 2 (Homo sapiens) (UniProt P78362); test: Inhibition of human SRPK2 at 1 uM using MBP as substrate in presence of 33P-ATP by ProQinase assay
[5] = target: Diacylglycerol kinase zeta (Homo sapiens) (UniProt Q13574); test: Inhibition of recombinant human N-terminal His6-tagged DGKzeta (1 to 929 residues) expressed in baculovirus expression system at 1 uM using diacyl-glycerol as substrate incubated for 40 mins by ADP-Glo assay
[6] = target: Ribosomal protein S6 kinase alpha-6 (Homo sapiens) (UniProt Q9UK32); test: Inhibition of human RPS6KA6 at 1 uM using RBER-GSK3 as substrate in presence of 33P-ATP by ProQinase assay
Homo sapiens = species: Homo sapiens; test: Inhibition of recombinant human N-terminal His6-tagged PI3Kalpha E542K mutant (2 to 1068 residues)/p85A (1 to 724 residues) expressed in baculovirus expression system at 1 uM using diC8 PIP2 as substrate incubated for 80 mins by ADP-Glo assay
[7] = target: Death-associated protein kinase 1 (Homo sapiens) (UniProt P53355); test: Inhibition of human DAPK1 at 1 uM using RBER-GSK3 as substrate in presence of 33P-ATP by ProQinase assay
[8] = target: Rho-associated protein kinase 2 (Homo sapiens) (UniProt O75116); test: Inhibition of human ROCK2 at 1 uM using RB-S6P as substrate in presence of 33P-ATP by ProQinase assay
[9] = target: Dual specificity mitogen-activated protein kinase kinase 2 (Homo sapiens) (UniProt P36507); test: Inhibition of human MEK2 at 1 uM using RBER-IRStide as substrate in presence of 33P-ATP by ProQinase assay
[10] = target: Insulin receptor (Homo sapiens) (UniProt P06213); test: Inhibition of recombinant human N-terminal His6-tagged IR (1001 to 1382 residues) expressed in baculovirus infected Sf21 cells assessed as remaining activity at 1 uM using KKSRGDYMTMQIG as substrate incubated for 30 mins in presence of [gamma-33P]ATP by filter binding method relative to control
[11] = target: Tyrosine-protein kinase Lyn (Homo sapiens) (UniProt P07948); test: Inhibition of human LYN at 1 uM using polyEY as substrate in presence of 33P-ATP by ProQinase assay
Tyrosine-protein kinase Lyn (Homo sapiens), sequence (P07948 2-512 limits assumed): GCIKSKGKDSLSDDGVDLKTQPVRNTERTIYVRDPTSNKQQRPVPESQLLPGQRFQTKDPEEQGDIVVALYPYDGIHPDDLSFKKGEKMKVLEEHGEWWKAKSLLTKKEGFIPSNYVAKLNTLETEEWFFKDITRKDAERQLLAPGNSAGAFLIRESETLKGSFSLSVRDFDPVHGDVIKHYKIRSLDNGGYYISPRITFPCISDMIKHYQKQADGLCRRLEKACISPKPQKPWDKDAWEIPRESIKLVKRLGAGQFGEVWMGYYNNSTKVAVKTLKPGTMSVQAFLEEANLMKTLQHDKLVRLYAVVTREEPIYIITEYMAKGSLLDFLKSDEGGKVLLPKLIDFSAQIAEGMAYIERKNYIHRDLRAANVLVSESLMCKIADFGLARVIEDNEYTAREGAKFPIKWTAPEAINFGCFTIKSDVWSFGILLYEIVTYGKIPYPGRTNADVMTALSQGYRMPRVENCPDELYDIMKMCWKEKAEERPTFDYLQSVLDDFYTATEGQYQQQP

[12] = target: Ephrin type-A receptor 4 (Homo sapiens) (UniProt P54764); test: Inhibition of human EPHA4 at 1 uM using polyEY as substrate in presence of 33P-ATP by ProQinase assay
Ephrin type-A receptor 4 (Homo sapiens), sequence (P54764 whole entry, the tested form may be a part): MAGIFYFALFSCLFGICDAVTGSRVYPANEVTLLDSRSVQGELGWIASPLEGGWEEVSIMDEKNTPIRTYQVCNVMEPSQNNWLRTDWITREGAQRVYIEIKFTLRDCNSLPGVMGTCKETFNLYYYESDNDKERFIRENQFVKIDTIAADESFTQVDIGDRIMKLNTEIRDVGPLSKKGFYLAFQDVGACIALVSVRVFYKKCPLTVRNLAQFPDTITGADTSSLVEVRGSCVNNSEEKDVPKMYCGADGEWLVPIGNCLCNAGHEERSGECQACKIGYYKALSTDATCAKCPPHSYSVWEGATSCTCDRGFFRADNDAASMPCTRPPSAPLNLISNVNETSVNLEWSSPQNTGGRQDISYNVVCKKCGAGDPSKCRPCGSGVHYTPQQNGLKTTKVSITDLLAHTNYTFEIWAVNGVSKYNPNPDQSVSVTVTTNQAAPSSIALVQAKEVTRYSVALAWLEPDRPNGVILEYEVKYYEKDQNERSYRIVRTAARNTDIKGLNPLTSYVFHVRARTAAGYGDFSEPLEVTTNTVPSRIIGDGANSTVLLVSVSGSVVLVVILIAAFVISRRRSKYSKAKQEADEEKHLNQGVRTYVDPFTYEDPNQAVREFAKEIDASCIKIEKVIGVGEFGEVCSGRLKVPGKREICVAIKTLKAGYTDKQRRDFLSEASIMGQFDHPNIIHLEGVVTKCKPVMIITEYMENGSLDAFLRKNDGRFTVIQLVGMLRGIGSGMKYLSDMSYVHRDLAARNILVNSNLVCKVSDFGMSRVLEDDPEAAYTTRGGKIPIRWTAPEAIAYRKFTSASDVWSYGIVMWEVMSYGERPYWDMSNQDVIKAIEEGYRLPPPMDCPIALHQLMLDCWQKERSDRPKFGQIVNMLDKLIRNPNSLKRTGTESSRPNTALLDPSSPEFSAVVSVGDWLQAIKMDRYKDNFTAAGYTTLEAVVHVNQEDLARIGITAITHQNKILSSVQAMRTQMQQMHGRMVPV

[13] = target: Serine/threonine-protein kinase 33 (Homo sapiens) (UniProt Q9BYT3); test: Inhibition of recombinant human N-terminal GST-tagged STK33 (1 to 514 residues) expressed in baculovirus infected Sf21 cells assessed as remaining activity at 1 uM using AALVRQMSVAFFFKKKKK as substrate incubated for 30 mins in presence of [gamma-33P]ATP by filter binding method relative to control
[14] = target: Tyrosine-protein kinase ZAP-70 (Homo sapiens) (UniProt P43403); test: Inhibition of human ZAP70 at 1 uM using polyEY as substrate in presence of 33P-ATP by ProQinase assay
Tyrosine-protein kinase ZAP-70 (Homo sapiens), sequence (P43403 whole entry): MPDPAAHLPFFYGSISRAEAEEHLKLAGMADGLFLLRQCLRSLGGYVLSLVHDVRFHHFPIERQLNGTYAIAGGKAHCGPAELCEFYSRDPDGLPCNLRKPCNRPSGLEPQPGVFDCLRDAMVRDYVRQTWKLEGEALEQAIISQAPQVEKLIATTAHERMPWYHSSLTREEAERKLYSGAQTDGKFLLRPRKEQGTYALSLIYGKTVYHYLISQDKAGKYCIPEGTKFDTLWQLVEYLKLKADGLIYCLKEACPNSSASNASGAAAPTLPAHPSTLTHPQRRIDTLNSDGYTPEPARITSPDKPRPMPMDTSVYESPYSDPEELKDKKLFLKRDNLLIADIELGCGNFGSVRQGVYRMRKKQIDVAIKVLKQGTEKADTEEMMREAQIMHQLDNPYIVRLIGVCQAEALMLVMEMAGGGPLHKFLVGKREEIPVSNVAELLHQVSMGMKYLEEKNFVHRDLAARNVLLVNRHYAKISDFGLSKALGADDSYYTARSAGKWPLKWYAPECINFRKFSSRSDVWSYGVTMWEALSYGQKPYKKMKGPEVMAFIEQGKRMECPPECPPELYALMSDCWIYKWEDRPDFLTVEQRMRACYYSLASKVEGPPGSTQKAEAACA

[15] = target: Misshapen-like kinase 1 (Homo sapiens) (UniProt Q8N4C8); test: Inhibition of human MINK1 at 1 uM using RBER-CHKtide as substrate in presence of 33P-ATP by ProQinase assay
[16] = target: Platelet-derived growth factor receptor beta (Homo sapiens) (UniProt P09619); test: Inhibition of human PDGFRbeta at 1 uM using poly(Ala,Glu,Lys,Tyr) as substrate in presence of 33P-ATP by ProQinase assay
Platelet-derived growth factor receptor beta (Homo sapiens), sequence (P09619 whole entry): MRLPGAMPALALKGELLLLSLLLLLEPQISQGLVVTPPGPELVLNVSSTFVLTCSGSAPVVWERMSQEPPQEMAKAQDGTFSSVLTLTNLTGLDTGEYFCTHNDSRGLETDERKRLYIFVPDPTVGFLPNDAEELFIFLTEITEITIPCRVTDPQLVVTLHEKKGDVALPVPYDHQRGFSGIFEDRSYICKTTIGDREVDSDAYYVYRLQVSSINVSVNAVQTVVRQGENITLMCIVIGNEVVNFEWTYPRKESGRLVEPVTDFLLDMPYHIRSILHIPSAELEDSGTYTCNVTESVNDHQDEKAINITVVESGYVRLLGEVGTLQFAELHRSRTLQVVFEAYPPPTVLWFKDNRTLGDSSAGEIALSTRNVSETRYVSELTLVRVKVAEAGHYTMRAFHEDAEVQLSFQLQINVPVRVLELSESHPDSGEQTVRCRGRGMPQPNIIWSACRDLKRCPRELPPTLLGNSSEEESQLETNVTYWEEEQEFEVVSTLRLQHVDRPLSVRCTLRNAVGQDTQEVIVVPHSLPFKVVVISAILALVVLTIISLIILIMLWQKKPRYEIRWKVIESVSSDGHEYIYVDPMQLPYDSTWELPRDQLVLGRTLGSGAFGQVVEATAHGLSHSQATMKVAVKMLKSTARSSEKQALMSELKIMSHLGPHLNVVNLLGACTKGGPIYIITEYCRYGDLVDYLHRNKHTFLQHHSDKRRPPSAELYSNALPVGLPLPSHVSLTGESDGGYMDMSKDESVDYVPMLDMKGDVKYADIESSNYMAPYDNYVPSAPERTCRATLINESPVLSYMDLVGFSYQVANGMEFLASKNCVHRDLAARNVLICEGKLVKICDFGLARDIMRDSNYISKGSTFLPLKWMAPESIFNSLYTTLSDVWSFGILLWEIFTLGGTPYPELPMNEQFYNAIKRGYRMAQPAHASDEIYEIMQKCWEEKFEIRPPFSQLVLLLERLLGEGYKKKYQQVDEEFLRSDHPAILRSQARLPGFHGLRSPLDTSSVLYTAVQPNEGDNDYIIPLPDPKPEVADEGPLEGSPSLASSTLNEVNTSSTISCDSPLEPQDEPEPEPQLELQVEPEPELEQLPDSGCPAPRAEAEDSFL

[17] = target: Dual specificity tyrosine-phosphorylation-regulated kinase 3 (Homo sapiens) (UniProt O43781); test: Inhibition of human DYRK3 at 1 uM using RBER-IRStide as substrate in presence of 33P-ATP by ProQinase assay
[18] = target: Ribosomal protein S6 kinase alpha-1 (Homo sapiens) (UniProt Q15418); test: Inhibition of human RPS6KA1 at 1 uM using RBER-CHKtide as substrate in presence of 33P-ATP by ProQinase assay
[19] = target: Tyrosine-protein kinase JAK2 (Homo sapiens) (UniProt O60674); test: Inhibition of human JAK2 at 1 uM using poly(Ala,Glu,Lys,Tyr) as substrate in presence of 33P-ATP by ProQinase assay
[20] = target: Diacylglycerol kinase kappa (Homo sapiens) (UniProt Q5KSL6); test: Inhibition of DGKkappa (unknown origin) at 1 uM
Diacylglycerol kinase kappa (Homo sapiens), sequence (Q5KSL6 whole entry): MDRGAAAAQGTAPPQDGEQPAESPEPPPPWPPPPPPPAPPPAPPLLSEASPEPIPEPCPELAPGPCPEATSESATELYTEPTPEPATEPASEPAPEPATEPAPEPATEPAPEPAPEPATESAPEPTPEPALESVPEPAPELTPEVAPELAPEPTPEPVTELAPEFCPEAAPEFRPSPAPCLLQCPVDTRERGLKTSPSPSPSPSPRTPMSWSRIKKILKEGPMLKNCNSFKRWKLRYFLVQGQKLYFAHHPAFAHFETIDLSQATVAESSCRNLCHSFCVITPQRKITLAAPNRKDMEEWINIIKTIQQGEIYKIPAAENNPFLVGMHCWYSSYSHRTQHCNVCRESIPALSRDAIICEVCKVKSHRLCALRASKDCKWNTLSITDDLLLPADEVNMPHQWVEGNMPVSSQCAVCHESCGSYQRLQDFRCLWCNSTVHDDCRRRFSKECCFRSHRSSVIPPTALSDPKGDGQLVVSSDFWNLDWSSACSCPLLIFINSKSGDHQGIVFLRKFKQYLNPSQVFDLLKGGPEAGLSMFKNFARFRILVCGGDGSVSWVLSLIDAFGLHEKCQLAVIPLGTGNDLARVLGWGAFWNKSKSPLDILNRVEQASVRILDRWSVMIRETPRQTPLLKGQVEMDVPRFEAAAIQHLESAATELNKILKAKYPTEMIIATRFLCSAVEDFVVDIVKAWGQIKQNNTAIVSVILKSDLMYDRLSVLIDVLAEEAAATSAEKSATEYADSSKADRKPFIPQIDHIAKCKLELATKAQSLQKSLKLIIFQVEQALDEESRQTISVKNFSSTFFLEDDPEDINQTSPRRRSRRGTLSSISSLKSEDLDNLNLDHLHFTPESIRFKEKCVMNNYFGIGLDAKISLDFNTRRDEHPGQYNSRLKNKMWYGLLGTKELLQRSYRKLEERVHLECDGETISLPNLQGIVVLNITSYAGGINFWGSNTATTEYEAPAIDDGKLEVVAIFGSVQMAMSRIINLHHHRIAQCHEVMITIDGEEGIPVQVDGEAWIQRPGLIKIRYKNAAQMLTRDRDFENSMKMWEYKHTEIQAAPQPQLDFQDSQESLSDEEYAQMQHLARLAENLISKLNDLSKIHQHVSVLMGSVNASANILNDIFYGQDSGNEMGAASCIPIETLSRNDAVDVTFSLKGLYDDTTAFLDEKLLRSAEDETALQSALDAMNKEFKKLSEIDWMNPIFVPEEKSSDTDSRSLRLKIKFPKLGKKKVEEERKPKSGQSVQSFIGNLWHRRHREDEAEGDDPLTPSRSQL

[21] = target: Death-associated protein kinase 2 (Homo sapiens) (UniProt Q9UIK4); test: Inhibition of human DAPK2 at 1 uM using RB-S6P as substrate in presence of 33P-ATP by ProQinase assay
U2OS = test: Inhibition of PI3K in human U2OS cells expressing FLAG-tagged SGK3 assessed as reduction in NDRG1 phosphorylation at T346 residues at 0.01 to 1 uM 1 hr by immunoblot analysis; assay type: cell-based; settings: dose 0.01-1 µM
In short: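 Flp-In T-REx U2OS cells were grown in McCoy medium with 10% FBS. Expression of C-terminally FLAG-tagged full-length SGK3 was induced with 0.01 mg/ml doxycycline for 24 h. Cells were treated with inhibitor for 1 h and lysed in phosphatase-inhibitor buffer. Lysates were cleared at 16000 g for 10 min at 4°C, protein was measured by Bradford, and phosphorylation was read by immunoblot with ECL detection.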

[22] = target: cAMP-dependent protein kinase catalytic subunit alpha (Homo sapiens) (UniProt P17612); test: Inhibition of human PKACalpha at 1 uM using bio-4xCHKT as substrate in presence of 33P-ATP by ProQinase assay
[23] = target: Serine/threonine-protein kinase ULK1 (Homo sapiens) (UniProt O75385); test: Inhibition of recombinant human ULK1 (2 to 1050 residues) expressed in baculovirus infected Sf21 cells assessed as remaining activity at 1 uM using MBP as substrate incubated for 30 mins in presence of [gamma-33P]ATP by filter binding method relative to control
[24] = target: Interleukin-1 receptor-associated kinase 1 (Homo sapiens) (UniProt P51617); test: Inhibition of human IRAK1 at 1 uM using RB-CTF as substrate in presence of 33P-ATP by ProQinase assay

## CC(C)(O)CNc1ncc(-c2ccnc(Nc3ccnc(Cl)c3)n2)c(CC2CC2)n1
[1]
  inhibition: inactive
[2]
  inhibition: inactive
[3]
  inhibition: inactive
[4]
  inhibition: inactive
[5]
  inhibition: inactive
[6]
  inhibition: inactive
Homo sapiens
  inhibition: inactive
[7]
  inhibition: inactive
[8]
  inhibition: inactive
[9]
  inhibition: inactive
[10]
  Activity: 109%
[11]
  inhibition: inactive
[12]
  inhibition: inactive
[13]
  Activity: 124%
[14]
  inhibition: inactive
[15]
  inhibition: inactive
[16]
  inhibition: inactive
[17]
  inhibition: inactive
[18]
  inhibition: inactive
[19]
  inhibition: inactive
[20]
  inhibition: inactive
[21]
  inhibition: inactive
U2OS
  inhibition: Active
[22]
  inhibition: inactive
[23]
  Activity: 98%
[24]
  inhibition: inactive
